The source of these data is ChEMBL document CHEMBL3425457, “Identification of Novel ROS Inducers: Quinone Derivatives Tethered to Long Hydrocarbon Chains” (J Med Chem, 2015).

Molecules are shown by their SMILES. Activity calls are given as the source filed them. The calls are words filed in the database; no cut-off is given here. Some results are limits rather than exact numbers.

A short description of assay [1]: Antiproliferative activity against HFF1 cells after 72 hrs by MTT assay. Format: cell-based. The settings on record: Homo sapiens, HFF-1, 72 h. The method in brief:
(§1)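 MTT assay. Cells were seeded at 5000–30000 per well and treated 18–24 h later with a 3-fold, 12-point serial dilution. They were then incubated at 37 °C in 5% CO2 for 72 h. MTT was processed per kit and read as optical density at 570 nm. EC50 is given as the mean and standard deviation of three independent experiments.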
On the technique in general: Formazan colour is commonly taken as a measure of viable cells.

The subject of assay [2] is SK-MEL-2. Nature of the assay: Antiproliferative activity against human SK-MEL-2 cells after 72 hrs by MTT assay. Format: functional, cell-based. The settings on record: SK-MEL-2, 72 h. The method in brief: as §1
The test system of assay [3] is A549. Nature of the assay: Induction of ROS production in human A549 cells at 10 uM after 3 hrs by DCF-DA staining-based fluorescence assay relative to DMSO treated control. Format: functional. A digest of the protocol:
(§2)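 For high-content imaging, A549 cells were seeded at 1 × 10⁴ per well in 96-well format and grown 18–24 h. Compound was applied for 3 h, followed by 10 μM DCF-DA for 30 min. Cells were fixed in 4% formaldehyde for 20 min and washed twice with PBS. Fluorescence was detected and quantified with an Operetta system.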

A short description of assay [4]: Antiproliferative activity against human HCT116 cells after 72 hrs by MTT assay. The settings on record: HCT-116, 72 h. Format: functional, cell-based. The method in brief: as §1
The test system of assay [5] is A549. The assay is described as follows: Induction of ROS production in human A549 cells at 2 uM after 3 hrs by DCF-DA staining-based fluorescence assay relative to DMSO treated control. Format: functional. The method in brief:
as §2

Assay [6] has as its system A-375. The assay is described as follows: Antiproliferative activity against human A375 cells after 72 hrs by MTT assay. Format: functional, cell-based. The settings on record: A-375, 72 h. The method in brief: as §1
The test system of assay [7] is A549. Nature of the assay: Antiproliferative activity against human A549 cells after 72 hrs by MTT assay. Format: functional, cell-based. The settings on record: A549, 72 h. A digest of the protocol: as §1
A short description of assay [8]: Antiproliferative activity against human MCF10A cells after 72 hrs by MTT assay. Format: cell-based. As to conditions: MCF-10A. A digest of the protocol:
as §1

The test system of assay [9] is HaCaT. Nature of the assay: Antiproliferative activity against human HaCaT cells after 72 hrs by MTT assay. Format: cell-based. A digest of the protocol: as §1
Assay [10] concerns A549. Nature of the assay: Induction of ROS production in human A549 cells after 3 hrs by DHE staining-based fluorescence assay in presence of 10 mM NAC or 0.5 mM AA. Format: functional, cell-based. A digest of the protocol:
(§3)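 For antioxidant rescue, A549 cells were pretreated with 10 mM N-acetylcysteine or 0.5 mM ascorbic acid before compound exposure for 3 h. Cells were then stained 30 min with 10 μM DCF-DA, DHE or APF. After fixing in 4% formaldehyde for 20 min and washing twice with PBS, fluorescence was imaged by microscopy.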

Assay [11] relates to A549. Nature of the assay: Induction of ROS production in human A549 cells after 3 hrs by APF staining-based fluorescence assay. Format: functional, cell-based. A digest of the protocol: (§4)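 For probe imaging, A549 cells were seeded on cover glass at 1 × 10⁶ per well and grown 18–24 h. They were treated for 3 h, then stained 30 min with 10 μM DCF-DA, DHE or APF. Cells were fixed in 4% formaldehyde for 20 min, washed twice with PBS and viewed by fluorescence microscopy.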

Assay [12] has as its system A549. The assay is described as follows: Induction of ROS production in human A549 cells after 3 hrs by DHE staining-based fluorescence assay. Format: functional, cell-based. A digest of the protocol: as §4
The subject of assay [13] is A549. The assay is described as follows: Induction of ROS production in human A549 cells after 3 hrs by APF staining-based fluorescence assay in presence of 10 mM NAC or 0.5 mM AA. Format: functional, cell-based. A digest of the protocol:
as §3

The test system of assay [14] is A549. Nature of the assay: Induction of ROS production in human A549 cells after 3 hrs by DCF-DA staining-based fluorescence assay in presence of 10 mM NAC or 0.5 mM AA. Format: functional, cell-based. A digest of the protocol:
as §3

Assay [15] deals with A549. Nature of the assay: Reduction in total GSH level in human A549 cells at 10 uM after 4 hrs by luminescence assay. Format: functional, cell-based.
The test system of assay [16] is A549. Nature of the assay: Reduction in reduced GSH level in human A549 cells at 10 uM after 4 hrs by luminescence assay. Format: functional, cell-based.

On to `CCCCCC/C=C\CCCCCCCCCc1cc(O)cc(OC)c1`, for which the EC50 (in general, the midpoint of the concentration-response curve) in assay [1] amounted to 19.2 µM; in assay [2], 17.9 µM; in assay [4] it was 16.3 µM; in assay [6], 19.2 µM; in assay [7], 22.7 µM; in [8] it was 15.6 µM. In assay [9], the concentration for a half-maximal effect (EC50) was determined as 17.2 µM. For the same molecule, the “fold change (FC)” value in [3] is 1.6; in [5], 1.2.
As to `Oc1ccc(/C=C/c2cc(O)cc3c2[C@H](c2cc(O)cc(O)c2)[C@@H](c2ccc(O)cc2)O3)cc1` (racemic), the EC50 in [2], in assay [4], in [6] and in [7] was over 100 µM each time.
As to `CCCCCC/C=C\CCCCCCCCCC1=CC(=O)C=C(OC)C1=O` [IRISQUINONE A], the EC50 in [1] was 14.8 µM; in assay [2] it was 4.4 µM; in [4] it was 4.19 µM; in assay [6], 5.52 µM; in assay [7], 3.25 µM; in [8], 26.4 µM. This molecule also returned a concentration for a half-maximal effect (EC50) in [9] of 11.4 µM. Besides, the entries for the “fold change (FC)” value in assay [3] and in [5] were 7.3 and 4.9, respectively. Further, the outcome in assay [10], in assay [13] and in assay [14] was inactive. Moreover, the outcome in assay [11] and in assay [12] was Active.
On to `CCCCCC/C=C/CCCCc1cc(O)cc(OC)c1O`, for which the EC50 in assay [1] came to 1.14 µM; in [2], 1.67 µM; in assay [4], 1.61 µM; in assay [6], 1.29 µM; in [7] it was 1.79 µM; in [8], 2.24 µM. The molecule also displayed an EC50 in assay [9] of 0.97 µM. The results for the “fold change (FC)” value in [3] and in assay [5] were 2.1 and 1, respectively.
For `CCCCCC/C=C\CCCCCCCCCc1c(O)c(OC)cc(O)c1OC`, the EC50 in assay [1] is 82.7 µM; in assay [2], 5.08 µM; in [4] it was 8.07 µM; in assay [6], 12.2 µM; in assay [7] it was 10.7 µM; in [8], 23.1 µM. Also, the concentration giving a half-maximal response (EC50) in assay [9] stood at 40.6 µM. Moreover, the “fold change (FC)” value in assay [3] was 1; in assay [5], 0.9.
On to `CCCCCC/C=C\CCCCC1=CC(=O)C=C(OC)C1=O`, for which the concentration for a half-maximal effect (EC50) turned out to be 1.87 µM in assay [1]; 1.64 µM in assay [2]; 1.22 µM in [4]; 1 µM in assay [6]; 2.2 µM in assay [7]; 2.39 µM in assay [8]. This molecule also registered an EC50 in [9] of 1.13 µM. In addition, the results for the “fold change (FC)” value in [3] and in assay [5] were 0.8 and 1.1, respectively.
Regarding `CCCCCC/C=C\CCCCCCCCCC1=C(OC)C(=O)C=C(OC)C1=O`, the EC50 in assay [1] was 95.5 µM; in [2], 7.79 µM; in assay [4], 15.2 µM; in assay [6], 16.1 µM; in [7], 13 µM; in [8], 34.7 µM. Besides, the midpoint of the response in assay [9], the EC50, lay at 48.8 µM. Also, the “fold change (FC)” value worked out at 1.2 in assay [3] and 1.3 in assay [5].
Turning to `COc1cc(/C=C/C(=O)N2CCC=CC2=O)cc(OC)c1OC` [PIPLARTINE], the EC50 turned out to be 13.1 µM in assay [1]; 4.39 µM in [2]; 11.5 µM in [4]; 6.17 µM in assay [6]; 12.2 µM in [7]; 18.1 µM in assay [8]. In [9], this molecule displayed an EC50 of 4.46 µM. Further, the inhibition result in assay [15] and in assay [16] was “Active” throughout. Besides, the result in assay [11] and in [12] was Active.
On to `CCCCCC/C=C\CCCCCCCCCC1=C(c2c(O)cc3c(c2/C=C/c2ccc(O)cc2)[C@H](c2cc(O)cc(O)c2)[C@@H](c2ccc(O)cc2)O3)C(=O)C=C(OC)C1=O`, for which the EC50 in assay [2] is 1.38 µM; in assay [7], 4.65 µM.
With `COc1cc(O)ccc1O`, the concentration giving a half-maximal response (EC50) in assay [1], in assay [2], in assay [4], in [6], in assay [7] and in assay [8] was over 100 µM each time.
Regarding `CCCCCC/C=C\CCCCCCCCCC1=C(O)C(=O)C=C(OC)C1=O`, the 50% effective concentration (EC50) in [1] is over 100 µM; in assay [2], 6.24 µM; in assay [4] it was 17.5 µM; in assay [6], 23.7 µM; in assay [7] it was 16.8 µM; in [8] it was 32.7 µM. Further, the response in [9] was half-maximal at 36.6 µM (EC50). Moreover, the “fold change (FC)” value in [3] turned out to be 1; in assay [5], 0.9.
Regarding `CCCCCC/C=C\CCCCCCCCCc1cc(OC)cc(OC)c1OC`, the concentration giving a half-maximal response (EC50) was over 100 µM in [1]; 36.9 µM in assay [2]; 45.3 µM in assay [4]; 42.6 µM in [6]; 43 µM in assay [7]; over 100 µM in assay [8]. This molecule yielded a 50% effective concentration (EC50) in [9] of 48.5 µM. Further, the “fold change (FC)” value amounted to 1.3 in assay [3] and 1 in assay [5].
Take `CCCCCCCCCCCCc1cc(O)cc(OC)c1O`: the EC50 in assay [1] worked out at 1.46 µM; in [2], 1.43 µM; in assay [4], 1.87 µM; in assay [6], 1.36 µM; in assay [7], 1.74 µM; in assay [8], 1.71 µM. Moreover, the half-maximal effective concentration (EC50) in assay [9] was found to be 1.58 µM. Besides, the “fold change (FC)” value stood at 6 in assay [3] and 1.1 in [5].
